Screens deposited in PubChem by Johns Hopkins Ion Channel Center.
Only some compounds are listed: those with a hit (about 3.5% of all), similar ones and a draw of the others.
RGS4 pot: RGS4 potentiation or activation; HEK293 M3R/inducible RGS4, carbachol calcium flux Fluo4; stronger effect = lower value; B-score at 10 µM; 310,000 compounds, 0.92% hits; AID 463111;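 active = B-score of the integrated calcium signal more than 4 SD below the library mean, with starting fluorescence not abnormally high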;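 also: negative B-score means reduced calcium response which marks RGS4 activation or potentiation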
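Reagent: ECmax carbachol challenge; Test system: M3R-expressing HEK293 line, RGS4 induced by doxycycline; Schedule: overnight RGS4 induction, 30 min dye load 37 °C, 20 min compound RT; Detection: calcium dye Fluo4 fluorescence; Read-out: Agonist-evoked peak-minus-minimum fluorescence over baseline, integrated ratio, B score.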
MrgX1 ag: agonists of human MrgX1 receptor; 310,000 compounds, 0.44% hits; B-score at 10 µM; MrgX1-HEK293 cells, Fluo-4 calcium fluorescence, agonist mode; stronger effect = higher value; AID 588627; Q96LB2;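 active = calcium response B-score plate-corrected fluorescence ratio at least 3 library SD, with starting fluorescence B-score inside 5 SD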
Target sequence (Q96LB2 whole entry, looked up): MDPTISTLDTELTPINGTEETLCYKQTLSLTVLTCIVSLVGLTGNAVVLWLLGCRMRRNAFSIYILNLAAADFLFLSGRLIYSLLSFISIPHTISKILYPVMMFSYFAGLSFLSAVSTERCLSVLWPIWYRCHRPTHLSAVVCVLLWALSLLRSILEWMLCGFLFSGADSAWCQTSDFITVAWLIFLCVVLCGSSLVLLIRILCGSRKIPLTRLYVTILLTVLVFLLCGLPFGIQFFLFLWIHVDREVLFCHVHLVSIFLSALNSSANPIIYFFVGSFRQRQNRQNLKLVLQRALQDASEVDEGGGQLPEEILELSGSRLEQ
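Material: HEK293 cells stably expressing human MrgX1 receptor | Quantity: 15,000 cells per well | Times: Cells plated overnight, dye loaded 0.5 h 37 °C, 0.5 h room temperature | Measured by: Kinetic Fluo-4 NW fluorescence of intracellular calcium | Control set: Positive and negative controls per plate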
RGS4 inh: inhibitors of human RGS4; P49798; B-score at 10 µM; 310,000 compounds, 0.45% hits; HEK293 M3R/RGS4 inducible, Fluo-4 calcium flux; stronger effect = higher value; triggered by carbachol at its EC20;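 active = B-score, a plate-corrected calcium signal, over three deviations above library mean, with baseline fluorescence within five deviations of library mean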;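 also: RGS4 expression induced by doxycycline in cells with stable M3 receptor; B-score is computed from the integrated fluorescence ratio over baseline after carbachol; higher B-score means a larger calcium signal and so more RGS4 inhibition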
Target sequence (P49798 whole entry, looked up): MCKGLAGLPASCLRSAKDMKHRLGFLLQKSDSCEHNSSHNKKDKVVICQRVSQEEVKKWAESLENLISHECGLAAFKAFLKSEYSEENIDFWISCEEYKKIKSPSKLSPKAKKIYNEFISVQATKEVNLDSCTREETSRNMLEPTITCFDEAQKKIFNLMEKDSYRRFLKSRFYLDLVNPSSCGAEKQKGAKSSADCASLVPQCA
MrgX1 allo act: allosterically activates human MrgX1 receptor signaling | Q96LB2 | MrgX1-HEK293, Fluo-4 calcium flux, FDSS; stronger effect = higher value | B-score at 10 µM | 310,000 compounds, 0.63% hits | AID 588675;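 active = plate-corrected calcium response at least 3 library SD above typical, normal starting fluorescence, not activating the receptor alone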;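 also: compound read alongside a low EC10 to EC30 dose of BAM8-22 agonist; peak minus trough fluorescence over baseline measured at the second addition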
MrgX1 antag: blocks BAM8-22 activation of human MrgX1 receptor; Q96LB2; MRGX1-HEK293 calcium flux, Fluo-4, BAM8-22 antagonism; stronger effect = lower value; B-score at 10 µM; 310,000 compounds, 1.3% hits; AID 588676;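 active = calcium-response B-score plate-corrected more than 3 library SD below zero, starting fluorescence within 5 deviations, no agonist response on first addition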;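 also: peak minus trough fluorescence over baseline after final BAM8-22 challenge near maximal dose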
MrgX1 ant reconf: reconfirmed antagonist of human MrgX1 receptor signaling; remaining BAM8-22 calcium response % of control (stronger effect = lower value), % at 10 µM; MrgX1-HEK293, BAM8-22 calcium flux, Fluo-4; stronger effect = lower value; shares compounds with MrgX1 antag; 2,300 compounds, 19% hits;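 active = remaining agonist calcium response no higher than 100% minus 3 SD of agonist-only control wells, with starting fluorescence near control levels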;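 also: agonist BAM8-22 given at a near maximal EC90 to ECmax level; peak minus minimum fluorescence divided by baseline after agonist addition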
HEK293 Ca flux: counter-screen for MrgX1 antagonists: effect in parental HEK293 cells; shares compounds with MrgX1 antag; Fluo-4 calcium fluorescence, FDSS; AID 624111; fluorescence ratio F(max-min)/F0 at 10 µM; 4,000 compounds, 2% hits;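 active = duplicate-averaged calcium fluorescence ratio at least three times the standard deviation of buffer wells, a nonspecific response in parental cells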
HEK293 Ca counter: activity in parental HEK293 cells without MrgX1. 4,000 compounds, 0.4% hits. parental HEK293 calcium flux, Fluo-4 fluorescence ratio; stronger effect = higher value. shares compounds with MrgX1 antag. fluorescence ratio F(max-min)/F0 at 10 µM;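 active = calcium fluorescence ratio, averaged over duplicates, at least 3 SD of the buffer-well ratio, meaning a nonspecific response in receptor-free cells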;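 also: untransfected parental HEK293 lacking MrgX1 used as counterscreen for MrgX1 allosteric activators; fluorescence change taken during the second addition on a kinetic imager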
HEK293 Ca cntr2: counter-screen for MrgX1 activators: effect in parental HEK293 cells; fluorescence ratio F(max-min)/F0 at 10 µM; AID 624115; shares compounds with MrgX1 antag; Fluo-4 calcium fluorescence (FDSS); stronger effect = higher value; 4,000 compounds, 8.7% hits;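 active = calcium fluorescence ratio at least three times the spread of buffer wells, meaning a non-specific response in parental cells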
Of the large screens only hits and unclear results are named; the others gave an inactive call (follow-up assays come after a bar, where shown).

Cc1ccc(C)c(N2CCN(S(=O)(=O)c3ccc4c(c3)C(C)(C)C(=O)N4C)CC2)c1	none
COc1ccc(C2CC(c3ccc(Br)cc3)=NN2C(=O)c2cccnc2)cc1 (stereo not given)	none
O=c1[nH]c(=S)[nH]c2sc3c(c12)CCCCCC3	none
Cc1ccc(-n2c(=O)cc(N3CCCCCC3)[nH]c2=O)cc1	MrgX1 antag -7.69 | MrgX1 ant reconf inactive | HEK293 Ca flux inactive | HEK293 Ca counter inactive | HEK293 Ca cntr2 inactive
CCOC(=O)c1ccccc1NC(=O)N[C@@H](C)C(=O)OC	MrgX1 antag -4.6 | MrgX1 ant reconf inactive | HEK293 Ca flux inactive | HEK293 Ca counter inactive | HEK293 Ca cntr2 inactive
CCOC(=O)c1nn(-c2ccc(Cl)cc2)c(=O)c(C#N)c1C	none
Cc1ccc(NC(=S)NCCSc2ccc(Cl)cc2)c(C)c1	MrgX1 antag -6.3 | MrgX1 ant reconf inactive | HEK293 Ca flux inactive | HEK293 Ca counter inactive | HEK293 Ca cntr2 inactive
O=C(Cc1c[nH]c2ccccc12)N/N=C/c1ccccc1O	none
O=c1cc(C(F)(F)F)[nH]c2ccc(C(F)(F)F)cc12	MrgX1 antag -4.7 | MrgX1 ant reconf inactive | HEK293 Ca flux inactive | HEK293 Ca counter inactive | HEK293 Ca cntr2 inactive
O=c1[nH]c(CO)nc2c1oc1ccccc12	MrgX1 antag -6.7 | MrgX1 ant reconf inactive | HEK293 Ca flux inactive | HEK293 Ca counter inactive | HEK293 Ca cntr2 inactive
NS(=O)(=O)c1ccc(NS(=O)(=O)c2ccc3c(c2)OCCO3)cc1	none
Cc1[nH]c2ccc(C(=O)O)cc2c1C	MrgX1 antag -8.6 | MrgX1 ant reconf inactive | HEK293 Ca flux inactive | HEK293 Ca counter inactive | HEK293 Ca cntr2 inactive
CCn1c(CNC(=O)c2cccnc2)cc2ccccc21	none
CC(=O)Oc1c(-c2ccc(Br)o2)oc2ccccc2c1=O	MrgX1 antag -5.5 | MrgX1 ant reconf inactive | HEK293 Ca flux inactive | HEK293 Ca counter inactive | HEK293 Ca cntr2 inactive
Cc1ccc(C(C)C)cc1S(=O)(=O)NC1CC(C)(C)NC(C)(C)C1	none
CC(C)NC(=O)COC(=O)Cn1[nH]c(=O)c2ccccc2c1=O	none
O=C(O)c1ccc(-c2nc(-c3ccc(Cl)cc3Cl)cs2)cc1	none
O=C(CN1C(=O)NC2(CCCc3ccccc32)C1=O)N1CCc2ccccc2C1 (stereo not given)	MrgX1 antag -9.25 | MrgX1 ant reconf 85.2% | HEK293 Ca flux inactive | HEK293 Ca counter inactive | HEK293 Ca cntr2 inactive
COCc1nc(-c2ccc(-c3ccc(OC)cc3)nc2OC)no1	MrgX1 antag -11 | MrgX1 ant reconf inactive | HEK293 Ca flux inactive | HEK293 Ca counter inactive | HEK293 Ca cntr2 inactive
CCOC(=O)c1cnc2c(C)cccc2c1Nc1cccc(C(=O)O)c1	none
O=C1c2ccccc2NC(c2ccc(Cl)cc2Cl)N1O (stereo not given)	none
COc1ccc(OC)c(-c2csc(N(Cc3ccco3)C(=O)c3cccs3)n2)c1	none
CC(=O)/C(N=Nc1cccc(C(F)(F)F)c1)=C(\C)O	none
COc1ccc(CCNC(=O)c2ccc3nc(N4CCCCC4)sc3c2)cc1OC	none
CN(CC(=O)Nc1cccc(C#N)c1)Cc1ccc(Cl)cc1	none
COc1ccc2[nH]c(=O)c(CN(Cc3cccs3)C(=S)Nc3cccc(C)c3)cc2c1	none
CC(C)c1ccccc1NC(=O)COC(=O)Cc1c[nH]c2ccccc12	MrgX1 antag -19 | MrgX1 ant reconf inactive | HEK293 Ca flux inactive | HEK293 Ca counter inactive | HEK293 Ca cntr2 inactive
CC(=O)c1sc2nc(-c3cccs3)cc(C(F)(F)F)c2c1N	MrgX1 antag -10 | MrgX1 ant reconf inactive | HEK293 Ca flux inactive | HEK293 Ca counter inactive | HEK293 Ca cntr2 inactive
Cc1ccccc1C(=O)Nc1cccc(-c2ccc(N3CCOCC3)nn2)c1	MrgX1 antag -5 | MrgX1 ant reconf inactive | HEK293 Ca flux inactive | HEK293 Ca counter inactive | HEK293 Ca cntr2 inactive
O=C(Nc1cccnc1)c1cccc(S(=O)(=O)N2CCCCC2)c1	MrgX1 antag -6.4 | MrgX1 ant reconf inactive | HEK293 Ca flux inactive | HEK293 Ca counter inactive | HEK293 Ca cntr2 inactive
COc1ccc(-n2ccnc2)cc1	none
CCCCNC(=O)N1CCOCCOCCN(C(=O)NCCCC)CCOCC1	MrgX1 antag -4.6 | MrgX1 ant reconf inactive | HEK293 Ca flux inactive | HEK293 Ca counter inactive | HEK293 Ca cntr2 inactive
CCOc1cc(S(=O)(=O)NCc2cccnc2)c(C)cc1C	MrgX1 antag -4.9 | MrgX1 ant reconf inactive | HEK293 Ca flux inactive | HEK293 Ca counter inactive | HEK293 Ca cntr2 inactive
CCc1cc2c(=O)[nH]c(-c3ccncc3)nc2s1	MrgX1 antag -6.6 | MrgX1 ant reconf inactive | HEK293 Ca flux inactive | HEK293 Ca counter inactive | HEK293 Ca cntr2 inactive
Cc1cc([N+](=O)[O-])ccc1NC(=O)Nc1ccc(F)cc1F	none
Cc1c(C(=O)NNS(=O)(=O)c2ccccc2Cl)sc(=S)n1C	none
O=C(CN1CCC(c2nc3ccccc3s2)CC1)NCc1ccccc1	MrgX1 antag -5.4 | MrgX1 ant reconf inactive | HEK293 Ca flux inactive | HEK293 Ca counter inactive | HEK293 Ca cntr2 inactive
Nc1nnnn1/N=C/c1cc(Cl)ccc1O	none
Oc1c(Br)cc(Br)cc1C=Nc1cccc2ncccc12	MrgX1 antag -7.06 | MrgX1 ant reconf 82.6% | HEK293 Ca flux inactive | HEK293 Ca counter inactive | HEK293 Ca cntr2 inactive
Cc1ccc(CS(=O)Cc2ccc(C(=O)NC3CCCCC3)o2)cc1 (stereo not given)	none
OC(CC#CCN1CCCC1)(c1ccccc1)c1ccccc1	none
CCOc1ccccc1NC(=O)CCC(=O)Nc1ccc2nc(N3CCN(C)CC3)cc(C)c2c1	MrgX1 antag -5.1 | MrgX1 ant reconf inactive | HEK293 Ca flux inactive | HEK293 Ca counter inactive | HEK293 Ca cntr2 inactive
O=C1Nc2ccccc2N(O)N1c1ccc(S(=O)(=O)N2CCOCC2)cc1	none
CCC(C)(C)n1nnnc1C(c1ccc(C)cc1)N1CCN(Cc2ccc3c(c2)OCO3)CC1 (stereo not given)	MrgX1 antag -6.2 | MrgX1 ant reconf inactive | HEK293 Ca flux inactive | HEK293 Ca counter inactive | HEK293 Ca cntr2 inactive
